IC50 data for four compounds are collected here from ChEMBL document CHEMBL1125500 (J Med Chem, 1992).

A short description of experiment [1]: Inhibition of Steroid 17-alpha-hydroxylase/17,20 lyase cytochrome P450 17A1. Set-up: species or system Sus scrofa.
For experiment [2], the target named is Cholesterol side-chain cleavage enzyme, mitochondrial (Bos taurus) (UniProt P00189). The experiment can be described thus: Inhibition of cholesterol side chain cleavage cytochrome P450.
Experiment [3] has as its target T1, Lanosterol 14-alpha demethylase (Rattus norvegicus, UniProt Q64654).
T1 sequence (Q64654 whole entry): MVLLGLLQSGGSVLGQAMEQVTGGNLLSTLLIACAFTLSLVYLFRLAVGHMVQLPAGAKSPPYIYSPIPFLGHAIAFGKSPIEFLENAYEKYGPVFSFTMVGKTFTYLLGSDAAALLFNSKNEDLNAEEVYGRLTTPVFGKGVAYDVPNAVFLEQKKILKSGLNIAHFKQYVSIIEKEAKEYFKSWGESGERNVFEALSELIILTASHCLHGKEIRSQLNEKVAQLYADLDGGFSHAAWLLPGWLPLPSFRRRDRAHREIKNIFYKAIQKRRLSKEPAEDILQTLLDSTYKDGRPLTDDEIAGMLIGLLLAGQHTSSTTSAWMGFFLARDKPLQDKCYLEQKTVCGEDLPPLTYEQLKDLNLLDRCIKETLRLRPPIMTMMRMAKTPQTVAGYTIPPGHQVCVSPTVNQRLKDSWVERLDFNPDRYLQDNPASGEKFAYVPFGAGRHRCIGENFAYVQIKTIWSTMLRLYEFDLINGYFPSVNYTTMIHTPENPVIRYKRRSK
Kind of experiment: Inhibition of lanosterol 14 alpha-demethylase cytochrome P450 51A. In short, it runs like this: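 Liver microsomes from cholestyramine-treated male rats. Buffer was potassium phosphate pH 7.0 with DTT, EDTA, MgCl2, 0.005% Tween-20, 20% glycerol, 5 mM glucose 6-phosphate and G6P dehydrogenase. […] Reaction was started with NADPH, run 30 min at 37 °C and stopped with TCA. Tritiated water-soluble products were separated on Bond-Elut and counted by scintillation in duplicate.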

The target of the next experiment is Cytochrome P450 2A2 (Rattus norvegicus, UniProt P15149). The experiment can be described thus: Inhibition of cytochrome P450 progesterone 15-alpha hydroxylase. Type of experiment: ADME.
Experiment [4] in a line: Inhibition of cytochrome P450 progesterone 16-alpha hydroxylase. Type of experiment: ADME, Rattus norvegicus.
Experiment [5] can be described thus: Inhibition of lauric acid hydroxylase cytochrome P450 4A. Also noted: species or system Rattus norvegicus. The method, boiled down:
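Microsomal protein (0.05 mg/mL) with [14C]lauric acid (10 nmol, 6 mCi/mmol), potassium phosphate pH 7.4, MgCl2, EDTA, glucose 6-phosphate, glucose-6-phosphate dehydrogenase (2 units) and NADPH, in 1 mL. Ran 10 min at 37 °C and was stopped with CH2Cl2. Products were resolved by reverse-phase HPLC on a MeCN gradient with radioflow detection.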

Cytochrome P450 2A2, sequence (P15149 whole entry): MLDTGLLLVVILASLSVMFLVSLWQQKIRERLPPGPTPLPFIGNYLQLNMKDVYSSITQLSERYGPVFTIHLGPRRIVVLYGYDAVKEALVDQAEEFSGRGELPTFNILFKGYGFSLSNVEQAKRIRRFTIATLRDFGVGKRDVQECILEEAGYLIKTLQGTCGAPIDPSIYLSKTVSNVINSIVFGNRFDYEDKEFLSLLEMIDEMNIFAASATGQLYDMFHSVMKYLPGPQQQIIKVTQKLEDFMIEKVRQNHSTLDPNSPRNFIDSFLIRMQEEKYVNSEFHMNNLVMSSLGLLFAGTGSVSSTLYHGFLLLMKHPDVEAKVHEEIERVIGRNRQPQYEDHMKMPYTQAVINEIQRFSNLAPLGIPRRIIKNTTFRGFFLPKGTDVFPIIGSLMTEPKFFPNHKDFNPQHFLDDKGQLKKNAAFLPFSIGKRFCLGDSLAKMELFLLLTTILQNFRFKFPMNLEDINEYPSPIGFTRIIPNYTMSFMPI
Cholesterol side-chain cleavage enzyme, mitochondrial (Bos taurus), sequence (P00189 whole entry, looked up): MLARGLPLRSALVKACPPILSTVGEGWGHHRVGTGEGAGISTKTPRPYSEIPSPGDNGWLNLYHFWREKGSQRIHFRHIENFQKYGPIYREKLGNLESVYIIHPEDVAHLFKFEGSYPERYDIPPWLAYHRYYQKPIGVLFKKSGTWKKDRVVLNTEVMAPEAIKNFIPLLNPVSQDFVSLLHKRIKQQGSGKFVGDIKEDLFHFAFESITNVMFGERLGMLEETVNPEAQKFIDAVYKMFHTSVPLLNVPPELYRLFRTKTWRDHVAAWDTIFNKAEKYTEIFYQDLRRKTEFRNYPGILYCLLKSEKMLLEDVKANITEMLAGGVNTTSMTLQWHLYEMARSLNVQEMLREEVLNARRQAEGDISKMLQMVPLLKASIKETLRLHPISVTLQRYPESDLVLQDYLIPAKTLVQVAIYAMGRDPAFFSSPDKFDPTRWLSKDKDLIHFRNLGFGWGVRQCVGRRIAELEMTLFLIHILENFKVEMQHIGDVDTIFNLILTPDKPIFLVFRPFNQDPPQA

`CC(=O)N1CCN(c2ccc(OCC3COC(Cn4ccnc4)(c4ccc(Cl)cc4Cl)O3)cc2)CC1` (stereo in doubt; 2) [KETOCONAZOLE]: the IC50 in experiment [1] was 50 nM; in experiment [2] it was 1240 nM; in experiment [3] it was 47 nM; against Cytochrome P450 2A2, 543 nM; in experiment [4], 83900 nM.
As to `CC(=O)N1CCN(c2ccc(OCC3COC(Cn4ccnc4)(c4ccc(Cl)cc4Cl)O3)cc2)CC1` (stereo in doubt; 4) [KETOCONAZOLE], the IC50 is 2380 nM in experiment [1]; 5400 nM in experiment [2]; 119 nM in experiment [3]; 369 nM at Cytochrome P450 2A2; 69300 nM in experiment [4]; greater than 100000 nM in experiment [5].
As for `CC(=O)N1CCN(c2ccc(OC[C@@H]3CO[C@](Cn4ccnc4)(c4ccc(Cl)cc4Cl)O3)cc2)CC1`, the IC50 is 3920 nM in experiment [2]; 1370 nM in experiment [3]; 728 nM against Cytochrome P450 2A2; 32300 nM in experiment [4]; greater than 100000 nM in experiment [5].
With `CC(=O)N1CCN(c2ccc(OC[C@H]3CO[C@@](Cn4ccnc4)(c4ccc(Cl)cc4Cl)O3)cc2)CC1`, the IC50 in experiment [1] was 589 nM; in experiment [2], 2950 nM; in experiment [3], 1600 nM; at Cytochrome P450 2A2, 1080 nM; in experiment [4], 37900 nM; in experiment [5], greater than 100000 nM.

Broadly, the IC50 is the concentration that gives 50% inhibition. Read a low IC50 as greater potency in that assay.
